Results as given in ChEMBL document CHEMBL1152495, “Synthesis and antimicrobial studies of novel methylene bridged benzisoxazolyl imidazo[2,1-b][1,3,4]thiadiazole derivatives” (2009).
Converted amounts (≈) assume the structure as drawn.

Columns and labels:
Assay type in all cases: functional
[1] = test system: Staphylococcus aureus; assay: Antibacterial activity against Staphylococcus aureus ATCC 25923 at 100 ug/ml after 24 hrs by agar well diffusion method; conditions: ATCC 25923, 24 h, read-out: IZ
In short: (§1)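 Agar well diffusion on Mueller Hinton agar (20 mL per dish), seeded homogeneously with liquid bacterial culture by spread plating. Samples loaded directly into wells, dimethylformamide as solvent control, ampicillin as reference drug. Plates incubated at 37 °C for 24 h. All determinations done in triplicate.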

[2] = test system: Bacillus subtilis; assay: Antibacterial activity against Bacillus subtilis ATCC 6633 at 100 ug/ml after 24 hrs by agar well diffusion method; conditions: ATCC 6633, 24 h, read-out: IZ; in short: as §1
[3] = test system: Escherichia coli; assay: Antibacterial activity against Escherichia coli ATCC 35218 at 100 ug/ml after 24 hrs by agar well diffusion method; conditions: ATCC 35218, 24 h, read-out: IZ; in short: as §1
[4] = test system: Pseudomonas aeruginosa; assay: Antibacterial activity against Pseudomonas aeruginosa ATCC 10145 at 100 ug/ml after 24 hrs by agar well diffusion method; conditions: ATCC 10145, 24 h, read-out: IZ; in short: as §1
[5] = test system: Candida albicans; assay: Antifungal activity against Candida albicans at 100 ug/ml after 72 hrs by agar well diffusion method; conditions: read-out: IZ
In short: (§2)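 Fungi grown on Potato Dextrose Agar (20 mL per dish), seeded homogeneously with liquid culture by spread plating. Samples loaded directly into agar wells, with dimethylformamide as solvent control and clotrimazole as reference drug. Plates incubated at 25 °C for 72 h, triplicate determinations.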

[6] = test system: Aspergillus fumigatus; assay: Antifungal activity against Aspergillus fumigatus at 100 ug/ml after 72 hrs by agar well diffusion method; conditions: read-out: IZ; in short: as §2
[7] = test system: Staphylococcus aureus; assay: Antibacterial activity against Staphylococcus aureus ATCC 25923 after 24 hrs by agar well diffusion method; conditions: ATCC 25923, 24 h; in short: as §1
[8] = test system: Bacillus subtilis; assay: Antibacterial activity against Bacillus subtilis ATCC 6633 after 24 hrs by agar well diffusion method; conditions: ATCC 6633, 24 h; in short: as §1
[9] = test system: Escherichia coli; assay: Antibacterial activity against Escherichia coli ATCC 35218 after 24 hrs by agar well diffusion method; conditions: ATCC 35218, 24 h; in short: as §1
[10] = test system: Pseudomonas aeruginosa; assay: Antibacterial activity against Pseudomonas aeruginosa ATCC 10145 after 24 hrs by agar well diffusion method; conditions: ATCC 10145, 24 h; in short: as §1
[11] = test system: Candida albicans; assay: Antifungal activity against Candida albicans after 72 hrs by agar well diffusion method; in short: as §2
[12] = test system: Aspergillus fumigatus; assay: Antifungal activity against Aspergillus fumigatus after 72 hrs by agar well diffusion method; in short: as §2

Compound	MIC [7] [µg/mL]	MIC [8] [µg/mL]	MIC [9] [µg/mL]	MIC [10] [µg/mL]	MIC [11] [µg/mL]	MIC [12] [µg/mL]	zone of inhibition at 100 µg/mL [1] [mm]	zone of inhibition at 100 µg/mL [2] [mm]	zone of inhibition at 100 µg/mL [3] [mm]	zone of inhibition at 100 µg/mL [4] [mm]	zone of inhibition at 100 µg/mL [5] [mm]	zone of inhibition at 100 µg/mL [6] [mm]
Brc1ccc(-c2cn3nc(Cc4noc5ccccc45)sc3n2)cc1	2.5 (≈ 6.08 µM)	0.5 (≈ 1.22 µM)	1 (≈ 2.43 µM)	2.5 (≈ 6.08 µM)	2 (≈ 4.86 µM)	3.5 (≈ 8.51 µM)	15	18	20	14	22	13
N#CSc1c(-c2ccccc2)nc2sc(Cc3noc4ccccc34)nn12	1.5 (≈ 3.85 µM)	1.5 (≈ 3.85 µM)	3 (≈ 7.7 µM)	2 (≈ 5.14 µM)	3.5 (≈ 8.99 µM)	2.5 (≈ 6.42 µM)	16	14	12	17	12	15
N#CSc1c(-c2ccc([N+](=O)[O-])cc2)nc2sc(Cc3noc4ccccc34)nn12	2 (≈ 4.6 µM)	2.5 (≈ 5.75 µM)	4 (≈ 9.21 µM)	3 (≈ 6.91 µM)	3.5 (≈ 8.06 µM)	3.5 (≈ 8.06 µM)	9	8	7	10	11	9
Nc1nnc(Cc2noc3ccccc23)s1	1.5 (≈ 6.46 µM)	1 (≈ 4.31 µM)	3.5 (≈ 15.1 µM)	2.5 (≈ 10.8 µM)	3 (≈ 12.9 µM)	3.5 (≈ 15.1 µM)	15	15	10	14	14	11
Clc1ccc(-c2cn3nc(Cc4noc5ccccc45)sc3n2)cc1	2 (≈ 5.45 µM)	0.5 (≈ 1.36 µM)	1.5 (≈ 4.09 µM)	3 (≈ 8.18 µM)	3.5 (≈ 9.54 µM)	1.5 (≈ 4.09 µM)	12	17	18	12	11	16
COc1ccc(-c2nc3sc(Cc4noc5ccccc45)nn3c2Br)cc1	1.5 (≈ 3.4 µM)	0.5 (≈ 1.13 µM)	2 (≈ 4.53 µM)	2 (≈ 4.53 µM)	4 (≈ 9.06 µM)	2.5 (≈ 5.66 µM)	11	18	16	17	10	15
COc1ccc(-c2nc3sc(Cc4noc5ccccc45)nn3c2SC#N)cc1	2 (≈ 4.77 µM)	1 (≈ 2.38 µM)	3 (≈ 7.15 µM)	1.5 (≈ 3.58 µM)	2.5 (≈ 5.96 µM)	2.5 (≈ 5.96 µM)	9	15	13	19	20	16
c1ccc(-c2cn3nc(Cc4noc5ccccc45)sc3n2)cc1	1 (≈ 3.01 µM)	2 (≈ 6.02 µM)	3.5 (≈ 10.5 µM)	3.5 (≈ 10.5 µM)	3.5 (≈ 10.5 µM)	2 (≈ 6.02 µM)	16	11	9	9	12	19

Continued, in another order:

MIC [7] [µg/mL]	MIC [8] [µg/mL]	MIC [9] [µg/mL]	MIC [10] [µg/mL]	MIC [11] [µg/mL]	MIC [12] [µg/mL]	Compound	zone of inhibition at 100 µg/mL [1] [mm]	zone of inhibition at 100 µg/mL [2] [mm]	zone of inhibition at 100 µg/mL [3] [mm]	zone of inhibition at 100 µg/mL [4] [mm]	zone of inhibition at 100 µg/mL [5] [mm]	zone of inhibition at 100 µg/mL [6] [mm]
1 (≈ 2.27 µM)	2.5 (≈ 5.68 µM)	2 (≈ 4.54 µM)	3 (≈ 6.81 µM)	2.5 (≈ 5.68 µM)	2.5 (≈ 5.68 µM)	O=Nc1c(-c2ccc(Br)cc2)nc2sc(Cc3noc4ccccc34)nn12	16	12	14	12	17	15
1.5 (≈ 3.69 µM)	1.5 (≈ 3.69 µM)	3.5 (≈ 8.61 µM)	3 (≈ 7.38 µM)	2.5 (≈ 6.15 µM)	4 (≈ 9.84 µM)	O=Nc1c(-c2ccc([N+](=O)[O-])cc2)nc2sc(Cc3noc4ccccc34)nn12	12	14	9	11	17	11
1.5 (≈ 3.83 µM)	3 (≈ 7.66 µM)	2 (≈ 5.11 µM)	3.5 (≈ 8.94 µM)	3 (≈ 7.66 µM)	4 (≈ 10.2 µM)	COc1ccc(-c2nc3sc(Cc4noc5ccccc45)nn3c2N=O)cc1	13	11	16	8	14	10
3 (≈ 7.49 µM)	1 (≈ 2.5 µM)	3.5 (≈ 8.74 µM)	3 (≈ 7.49 µM)	2.5 (≈ 6.24 µM)	3.5 (≈ 8.74 µM)	O=c1oc2ccccc2cc1-c1cn2nc(Cc3noc4ccccc34)sc2n1	13	15	10	10	20	13
2 (≈ 5.05 µM)	1.5 (≈ 3.79 µM)	3 (≈ 7.58 µM)	2.5 (≈ 6.32 µM)	3 (≈ 7.58 µM)	2.5 (≈ 6.32 µM)	O=Nc1c(-c2ccc(Cl)cc2)nc2sc(Cc3noc4ccccc34)nn12	10	14	13	15	15	17
1.5 (≈ 3.28 µM)	1 (≈ 2.19 µM)	3.5 (≈ 7.65 µM)	2 (≈ 4.37 µM)	3.5 (≈ 7.65 µM)	2 (≈ 4.37 µM)	N#CSc1c(-c2cc3ccccc3oc2=O)nc2sc(Cc3noc4ccccc34)nn12	14	15	14	16	12	19
1.5 (≈ 3.49 µM)	1.5 (≈ 3.49 µM)	3 (≈ 6.99 µM)	2.5 (≈ 5.82 µM)	3 (≈ 6.99 µM)	3.5 (≈ 8.15 µM)	O=Nc1c(-c2cc3ccccc3oc2=O)nc2sc(Cc3noc4ccccc34)nn12	14	15	12	14	15	12
1 (≈ 2.77 µM)	2 (≈ 5.53 µM)	3 (≈ 8.3 µM)	3 (≈ 8.3 µM)	3.5 (≈ 9.68 µM)	2.5 (≈ 6.92 µM)	O=Nc1c(-c2ccccc2)nc2sc(Cc3noc4ccccc34)nn12	18	13	11	10	13	16
1 (≈ 2.43 µM)	2.5 (≈ 6.08 µM)	3 (≈ 7.29 µM)	2 (≈ 4.86 µM)	3 (≈ 7.29 µM)	3.5 (≈ 8.51 µM)	Brc1c(-c2ccccc2)nc2sc(Cc3noc4ccccc34)nn12	18	12	11	16	14	12
